This sample holds only a part of the variants without activity.

These results are taken from the RNAGym collection of RNA variant scans (doi:10.1101/gad.245936.114).

B1: tRNA (parent)
chain: CUCUCGGUAGCCAAGUUGGUUUAAGGCGCAAGACUUUAAUUUAUCACUACGAAAUCUUGAGAUCGGGCGUUCGACUCGCCCCCGGGAGAUUUUUUCCUCGAGCAA

The series covers variants of B1. The series can be described thus: nonsense suppression (GFP-seq) (ratio to wild type); higher = more function; SUP4oc tRNA, yeast GFP reporter sort-seq. The method, boiled down: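 Yeast were grown in raffinose/galactose medium with 80 mg/L adenine, each strain bearing a genome-integrated ochre-suppressor tRNA variant from a ~3% random-mutation library, a galactose-driven GFP ochre reporter, and RFP. After sorting into GFP/RFP bins, every bin was sequenced on an Illumina platform at phred ≥30. The GFPSEQ value, a measure of nonsense suppression, is the weighted bin median GFP/RFP relative to the unmutated parent tRNA, using each variant's estimated cell share per bin as the weight. Only variants with ≥100 reads and ≥30 cells were included.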
As to AUCUCGGUAGCGAAGUUGGUUUAAGGCGCAAGACUUUAAUUUAUCACUACGAAAUCUAGAGAUCGGGCGUUCGACUCGCCCCCGGGAGAUUUUUUCCUCGAGCAA [C1A C12G U58A], the nonsense suppression is no more than 0.026.

Take AUCUCGGUAGCCAAGUUGGUUUAAGGCGCAAGACUUUAAUUUAUCACUACGAAAUCUUGAGAUCGGGCGUUCGACUCGCCCCCGGCAGAUUUUUUCCUCGAGCAA [C1A G86C]: the nonsense suppression was no more than 0.026.

For the variant GUCUCGGUAGCCAAGUUGGUUUAUGGCACAAGACUUUAAUUUAUCACUACGAAAUCUUGAGAUCGGGCGUUCGCCUCGCCACCGGGAGGUUUUUUCCUCGAGCAA [C1G A24U G28A A74C C81A A89G], the nonsense suppression is no more than 0.026.

For AUCUCGGUAGCCAAGUUGGUUUAAGGCGCAAGACUUUAAUUUAUCACUACGAAAUCUUGAGAUCGGGCGUUCGACUCGCUCCCGGGAGAUUUUUUCCUCGAGCAA [C1A C80U], the nonsense suppression was 0.0314.

For AGCUCGGUAGCCAAGUUGAUUUAAGGCGCAACACUUUAAUUUAUCACUACGAAAUCUUGAGAUCGGGCGUUCGACUCGCCCCCGGGAGGUUUUUUCCUCGAGCAA [C1A U2G G19A G32C A89G], the nonsense suppression was no more than 0.026.

On to AUCUCGGGAGCUACGUUGGUUUAAGGCGCAAGACUUUAAUUUAUCACUACGAAAUCUUGAGAUCGGGCGUUCGACUCGCCCCCGUGAGAUUUUUUCCUCGAGCAA [C1A U8G C12U A14C G85U], for which the nonsense suppression was no more than 0.026.

Consider AUCUCGGUUGCCAAGUUGGUUUAAGGCGCAAGACUUUAAUUUAUCACUACGAAAUCUUGAGAUCGGGGGUUCGACACGCCACCGGGAGAUUUUUUCCUCGAGCAA [C1A A9U C68G U76A C81A], for which the nonsense suppression was no more than 0.026.

With AUCUCGGUAGCCAAGAUGGUUUAAGGCGCAAGACUUUAAUUUAUCACUACGAAAUCUUGAGAUCGGGCGUUCGACUCGCCCCCGGGACAUUUUUUCCUCGAGCAA [C1A U16A G88C], the nonsense suppression is no more than 0.026.

With AUCUCGGUAGCCAAGUGGGGUUAAGGCGCAAGACUUUAAUUUAUCACUACGAAAUCUUGAGAUCGGGCGUUCGACUCGCCCCCGGGAGAUUUUUUCCUCGAGCAA [C1A U17G U20G], the nonsense suppression is no more than 0.026.

On to AUCUCGGUAGCCAAGUUGGUUUAAGGCGCAUGACUUUAAUUUAUCACUACGAAAUCUUGAGAUCGGGCGUUCGACUCGCCCCCAGGAAAUUUUUUCCUCGAGCAA [C1A A31U G84A G88A], for which the nonsense suppression is no more than 0.026.

In the case of GUCUCGGUAGCCAAGUUGGUUUAAGGCGCAAGACUUUAAUUUAUCACUACGAAAUCUUGAGAUCGGGCGUUCGACUCGCCCCCGGGGGAUUUUUUCCUCGAGCAA [C1G A87G], the nonsense suppression was no more than 0.026.

In the case of AUCUCGGUAGCCAAGUUGGUUUAAGGCGCAAGACUUUAAUUUAUCACUACGAAAUCUUGAGAUCGGGCGUUCGACUCGCCCCCGUGAGAUUUUUUCCUCGAGCAA [C1A G85U], the nonsense suppression stood at 0.03.

With AUCUGGGUAGCCAAGUUGGUUUAAGGCGCAAGACUUUAAUUUAUCACUACGAAAUCUUGAGAUCGGGCGUUCGACUCGCCCCCGGGAGAUUUUUUCCUCGAGCAA [C1A C5G], the nonsense suppression is no more than 0.026.

For AUCUCGGUAGCCUAGUUGGUUUAAGGCGCAAGACUUUAAUUUAUCACUACGAAAUCUUGAGAUCGGGCGUUCGACUCGCCCCCGGGAGAUUUUUUCCUCGAGCAA [C1A A13U], the nonsense suppression was no more than 0.026.

As to GUCUCGGUAGCCAAGUUGGUUUAAGGCGCAAGACUUUAAUUUAUCACUACGAAGUCUUGAGAGCGGGCGGUCGACUCGCCCCCGGGAGAUUUUUUCCUCGAGCAA [C1G A54G U63G U70G], the nonsense suppression is no more than 0.026.

Take AUCUCGGUAGCCAAGUUGGUUUAAGGCGCAAGACUUUAAUUUAUCACUACGAAAUGUUGAGUUCGGGCGUUCGACUCGCGCACGGGAGAUUUUUUCCUCGAGCAA [C1A C56G A62U C80G C82A]: the nonsense suppression was no more than 0.026.

Turning to AUCUCGGAAGCCAAGUUGGUUUAAGGCGCAAGACUUUAAUUUAUCACUACGAAACCUUGAGAUCGGGCGUUCGACUCGCCCCCGGGAGUUUUUUUCCUCGAGCAA [C1A U8A U55C A89U], the nonsense suppression was no more than 0.026.

Take AACUCGGUAGCCAAGUUGGUUUAAGGCGCAAGACCUUAAUUUAUCACUACGAAAUCUUGAGAUCGGGCGAUCGACUCGCCCCCGGGAGAUUUUUUCCUCGAGCAA [C1A U2A U35C U70A]: the nonsense suppression is no more than 0.026.

Regarding AUGUCGGUAGCCAAGUUGGUUUAAGGCGCAAGACUUUAAUUUAUCACUACGAAAUCUAGAGAUCGGGGGUUCGACUCGCCCCCGGGAGAUUUUUUCCUCGAGCAA [C1A C3G U58A C68G], the nonsense suppression is no more than 0.026.

On to GUCUCGGUAGCCUAGUUGGUUUAAUGCGCAAGACUUUAAUUUAUCACUACGAAAUCUUCAGAUCGGGCGUUCGACUCGCCCCCGGGAGAUUUUUUCCUCGAGCAA [C1G A13U G25U G59C], for which the nonsense suppression is no more than 0.026.

Regarding GUCUCGGUGGACAAGUUGGUAUAAGGCGCCAGACUUUAAUUUAUCACUACGAAAUCUUGAGAUCGGGCGUUCGACUCACCCCCGGGAGAUUUUUUCCUCGAGCAA [C1G A9G C11A U21A A30C G78A], the nonsense suppression is no more than 0.026.

On to GUCUCGGUAGCCAAGUUGGUUUAAGGCGCAAGGCUUUAAUUUAUCACUACGAAACCUUGAGAUCGGGCGUGCGACUCCCCCCCGGGAGAUUUUUUCCUCGAGCAA [C1G A33G U55C U71G G78C], for which the nonsense suppression was no more than 0.026.

As for AUCUCGGUAGCCAAGUUCGUUUAAGGCGCAAGACUUUAAUUUAUCACUACGAAAUCUUGAGAUCGGGCGUUCGACUCGCCCCCGGGAGAUUUUUUCCUCGAGCAA [C1A G18C], the nonsense suppression was no more than 0.026.

GUGUCGGUAGCCAAGUUGGUUUAAAGUGCAAGACUUUAAUUUAUCACUACGAAAUCUUGAGAUCGGGCGUUCGACUCGCCCCCGGGAGAUUUUUUCCUCGAGCAA [C1G C3G G25A C27U]: the nonsense suppression was no more than 0.026.

On to GUCUGGGUAGCCAAGUUGGUUUAAGGCGCACGACUUUAAUUUAUCACUACGAAAUCUUGAGAUCGGGCGUUCAACUCGCCCCCGGGAGAUUUUUUCCUCGAGCAA [C1G C5G A31C G73A], for which the nonsense suppression is no more than 0.026.

Regarding AUCUCGGUAGCCAAGUUGGUUUAAGCCGCAAGACUUUAAUUUAUCACUACGAAAUCUUGAGAUCGGGCGUUCGACUCGCCCCCGGGAGAUUUUUUCCUCGAGCAA [C1A G26C], the nonsense suppression is no more than 0.026.

As to AUCUCGGUAGCCAAGUUGGUUUAAGGCGCAAGACUUUAAUUUAUCACUACGAAGUCUCGAGAUCGGGCGUCCGACUCGCCCCCGGGAGAUUUUUUCCUCGAGCAA [C1A A54G U58C U71C], the nonsense suppression was no more than 0.026.
